In general, IC50 refers to the point on the concentration scale where inhibition reaches its midpoint.

Experiment [1] concerns BT-474. Kind of experiment: Induction of apoptosis in human BT474 cells at 2 nM after 24 hrs by Annexin V-phycoerythrin/7-AAD staining based flow cytometric analysis relative to control. The class given is functional. (In flow cytometry, cells or beads pass a laser one at a time.)
The subject of experiment [2] is MDA-MB-468. The experiment in a line: Induction of apoptosis in human MDA-MB-468 cells at 1 nM after 24 hrs by Annexin V-phycoerythrin/7-AAD staining based flow cytometric analysis relative to control. The class given is functional.
Experiment [3] concerns MCF7. The experiment in a line: Induction of apoptosis in human MCF7 cells at 1 nM after 24 hrs by Annexin V-phycoerythrin/7-AAD staining based flow cytometric analysis relative to control. The format is functional.
In experiment [4] the target is T1, Mitogen-activated protein kinase; ERK1/ERK2 (Homo sapiens) (UniProt P27361+P28482). Kind of experiment: Inhibition of ERK1/2 in paclitaxel-resistant human MCF7/PTX cells assessed as reduction in paclitaxel-induced phosphorylation of ERK1/2 at Thr202/Tyr204 residues up to 3 uM preincubated for 1 hrs followed by 1 nM paclitaxel addition and measured after 30 mins by AlphaScreen analysis. The class given is cell-based.
T1 sequence (P27361 whole entry, looked up): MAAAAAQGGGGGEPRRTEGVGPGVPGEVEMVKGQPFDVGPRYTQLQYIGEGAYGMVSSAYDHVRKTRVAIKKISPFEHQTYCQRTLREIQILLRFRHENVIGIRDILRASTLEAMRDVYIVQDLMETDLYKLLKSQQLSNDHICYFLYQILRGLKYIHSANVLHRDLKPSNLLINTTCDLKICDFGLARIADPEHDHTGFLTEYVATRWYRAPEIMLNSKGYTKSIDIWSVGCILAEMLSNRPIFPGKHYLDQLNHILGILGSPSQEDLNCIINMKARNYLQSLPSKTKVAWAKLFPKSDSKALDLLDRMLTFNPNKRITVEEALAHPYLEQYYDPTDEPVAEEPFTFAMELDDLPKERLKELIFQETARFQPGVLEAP
T1 sequence (P28482 whole entry, looked up): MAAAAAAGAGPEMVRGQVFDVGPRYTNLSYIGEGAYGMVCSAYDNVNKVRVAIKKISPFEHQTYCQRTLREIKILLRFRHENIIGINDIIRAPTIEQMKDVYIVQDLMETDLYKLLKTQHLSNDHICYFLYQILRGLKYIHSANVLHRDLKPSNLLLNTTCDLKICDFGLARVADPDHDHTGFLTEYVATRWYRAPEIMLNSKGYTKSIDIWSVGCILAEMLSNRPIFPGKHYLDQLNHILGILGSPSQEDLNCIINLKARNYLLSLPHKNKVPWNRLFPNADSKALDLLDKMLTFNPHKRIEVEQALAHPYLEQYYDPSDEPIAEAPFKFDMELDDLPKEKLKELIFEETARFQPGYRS

The subject of experiment [5] is MDA-MB-468. Kind of experiment: Synergistic cytotoxicity against human MDA-MB-468 cells assessed as combination index at 0.5 to 2 uM after 24 hrs in presence of 5 to 20 nM of paclitaxel by MTT assay. The format is functional. The method, boiled down:
(§1)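 The Chou–Talalay median-effect method was applied to 24 h MTT viability data. Five fixed-ratio plumbagin (μM)/paclitaxel (nM) combinations were used: for MCF-7 1/0.5, 2/1, 3/3, 4/5, 5/10. Cell-line-specific series were used for BT474 and MDA-MB-468. Single agents were run in parallel. CI was computed at several effect levels.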

Experiment [6] concerns the target T1, Mitogen-activated protein kinase; ERK1/ERK2 (Homo sapiens). The experiment in a line: Inhibition of ERK1/2 in human MCF7 cells assessed as reduction in paclitaxel-induced phosphorylation of ERK1/2 at Thr202/Tyr204 residues up to 3 uM preincubated for 1 hrs followed by 1 nM paclitaxel addition and measured after 30 mins by AlphaScreen analysis relative to control. The class given is cell-based. On the technique in general: Alpha assays give light when donor and acceptor beads are brought close together.

Experiment [7] has as its system MCF7/PTX. The experiment in a line: Potentiation of paclitaxel-induced apoptosis in paclitaxel-resistant human MCF7/PTX cells at 2 uM after 24 hrs by Annexin V-phycoerythrin/7-AAD staining based flow cytometric analysis. The format is functional, cell-based. The method, boiled down: (§2)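 Cells were treated for 24 h with single agents or combinations, then washed in annexin-binding buffer and stained with annexin V-PE and 7-AAD for 30 min at 15 °C in the dark. Apoptotic fraction was read by flow cytometry. DMSO was 0.5% final. Data from at least three independent experiments, one-way ANOVA with Tukey's test.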

The subject of experiment [8] is BT-474. Kind of experiment: Induction of apoptosis in human BT474 cells up to 2.5 uM after 24 hrs in presence of 2 nM of paclitaxel by Annexin V-phycoerythrin/7-AAD staining based flow cytometric analysis relative to control. The format is functional. The method in brief: as §2
The target of experiment [9] is T1, Mitogen-activated protein kinase; ERK1/ERK2 (Homo sapiens). Kind of experiment: Inhibition of ERK1/2 in human MDA-MB-468 cells assessed as reduction in EGF-induced phosphorylation of ERK1/2 level up to 0.5 uM preincubated for 24 hrs followed by EGF addition and measured after 30 mins by Western blot analysis. The class given is cell-based.
Experiment [10] concerns MDA-MB-468. Kind of experiment: Induction of apoptosis in human MDA-MB-468 cells at 0.5 uM after 24 hrs in presence of 1 nM of paclitaxel by Annexin V-phycoerythrin/7-AAD staining based flow cytometric analysis relative to control. The format is functional. The method in brief:
as §2

Experiment [11] deals with MDA-MB-468. The experiment in a line: Induction of apoptosis in human MDA-MB-468 cells at 0.2 uM after 24 hrs in presence of 1 nM of paclitaxel by Annexin V-phycoerythrin/7-AAD staining based flow cytometric analysis relative to control. The class given is functional. The method in brief: as §2
The subject of experiment [12] is MCF7. The experiment in a line: Induction of apoptosis in human MCF7 cells up to 3 uM after 24 hrs in presence of 1 nM of paclitaxel by Annexin V-phycoerythrin/7-AAD staining based flow cytometric analysis relative to control. The format is functional. The method in brief:
as §2

In experiment [13] the test system is MCF7. The experiment in a line: Synergistic cytotoxicity against human MCF7 cells assessed as combination index at 1 to 5 uM after 24 hrs in presence of 0.5 to 10 nM of paclitaxel by MTT assay. The class given is functional. The method, boiled down: as §1
In experiment [14] the target is T1, Mitogen-activated protein kinase; ERK1/ERK2 (Homo sapiens). The experiment in a line: Inhibition of ERK1/2 in human MDA-MB-468 cells assessed as reduction in paclitaxel-induced phosphorylation of ERK1/2 at Thr202/Tyr204 residues up to 1 uM preincubated for 1 hrs followed by 1 nM paclitaxel addition and measured after 30 mins by AlphaScreen analysis relative to control. The format is cell-based.

Experiment [15] relates to BT-474. Kind of experiment: Induction of apoptosis in human BT474 cells pre-treated with ERK1/2 siRNA at 1.5 uM in presence of 2 nM paclitaxel by Annexin V-phycoerythrin/7-AAD staining based flow cytometric analysis relative to control. The format is functional, cell-based. The method, boiled down: (§3)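 Cells were transiently transfected for 24 h with ERK1 and ERK2 siRNA (0.5 μg) or scrambled control siRNA, with knockdown checked by Western blot. Cells were then treated for 24 h with the combination, stained with annexin V-PE and 7-AAD, and analysed by flow cytometry. Apoptosis was compared against control-siRNA cells.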

Experiment [16] deals with T1, Mitogen-activated protein kinase; ERK1/ERK2 (Homo sapiens). Kind of experiment: Inhibition of ERK1/2 in human MDA-MB-468 cells assessed as reduction in EGF-induced phosphorylation of ERK1/2 at Thr202/Tyr204 residues up to 1 uM preincubated for 1 hrs followed by EGF addition and measured after 30 mins by AlphaScreen analysis relative to control. The class given is cell-based.

Experiment [17] has the same target. The experiment in a line: Inhibition of ERK1/2 in human BT474 cells assessed as reduction in EGF-induced phosphorylation of ERK1/2 at Thr202/Tyr204 residues up to 2 uM preincubated for 1 hrs followed by EGF addition and measured after 30 mins by AlphaScreen analysis relative to control. The format is cell-based.
Experiment [18] relates to MCF7/PTX. Kind of experiment: Cytotoxicity against paclitaxel-resistant human MCF7/PTX cells assessed as reduction in cell viability after 24 hrs by MTT assay. The format is functional, cell-based. The method in brief:
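MTT viability after 24 h exposure. MCF-7/PTX cells were derived from MCF-7 by three months of culture in rising paclitaxel (0.4 to 6.0 nM). Cells grew in RPMI with 10% FBS at 37 °C, 5% CO2. Compounds were dissolved in DMSO, 0.5% final. At least three independent experiments.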
(In general: Tetrazolium dyes change colour on reduction, which living cells bring about.)

In experiment [19] the test system is BT-474. The experiment in a line: Synergistic cytotoxicity against human BT474 cells assessed as combination index at 1 to 5 uM after 24 hrs in presence of 0.1 to 20 nM of paclitaxel by MTT assay. The format is functional. The method in brief:
as §1

Experiment [20] deals with T1, Mitogen-activated protein kinase; ERK1/ERK2 (Homo sapiens). The experiment in a line: Inhibition of ERK1/2 in human BT474 cells assessed as reduction in EGF-induced phosphorylation of ERK1/2 level up to 1 uM preincubated for 24 hrs followed by EGF addition and measured after 30 mins by Western blot analysis. The class given is cell-based.
Experiment [21] deals with MCF7. Kind of experiment: Induction of apoptosis in human MCF7 cells at 3 uM after 24 hrs by Annexin V-phycoerythrin/7-AAD staining based flow cytometric analysis relative to control. The format is functional. The method, boiled down:
as §2

For experiment [22], the target named is T1, Mitogen-activated protein kinase; ERK1/ERK2 (Homo sapiens). The experiment in a line: Inhibition of ERK1/2 in human MCF7 cells assessed as reduction in EGF-induced phosphorylation of ERK1/2 level up to 1 uM preincubated for 24 hrs followed by EGF addition and measured after 30 mins by Western blot analysis. The format is cell-based.
The test system of experiment [23] is MCF7. The experiment in a line: Induction of apoptosis in human MCF7 cells pre-treated with ERK1/2 siRNA at 2 uM in presence of 1 nM paclitaxel by Annexin V-phycoerythrin/7-AAD staining based flow cytometric analysis relative to control. The format is functional, cell-based. The method in brief:
as §3

Experiment [24] relates to MCF7. Kind of experiment: Cytotoxicity against human MCF7 cells assessed as reduction in cell viability after 24 hrs by MTT assay. The conditions noted are these: MCF7, 24 h.
Experiment [25] deals with MDA-MB-468. The experiment in a line: Induction of apoptosis in human MDA-MB-468 cells pre-treated with ERK1/2 siRNA at 0.2 uM in presence of 1 nM paclitaxel by Annexin V-phycoerythrin/7-AAD staining based flow cytometric analysis relative to control. The format is functional. The method, boiled down:
as §3

Experiment [26] addresses T1, Mitogen-activated protein kinase; ERK1/ERK2 (Homo sapiens). The experiment in a line: Inhibition of ERK1/2 in human BT474 cells assessed as reduction in paclitaxel-induced phosphorylation of ERK1/2 at Thr202/Tyr204 residues up to 2 uM preincubated for 1 hrs followed by 1 nM paclitaxel addition and measured after 30 mins by AlphaScreen analysis relative to control. The format is cell-based.

For experiment [27], the system named is MCF7/PTX. The experiment in a line: Induction of apoptosis in paclitaxel-resistant human MCF7/PTX cells at 3 uM after 24 hrs by Annexin V-phycoerythrin/7-AAD staining based flow cytometric analysis relative to control. The class given is functional. The method in brief:
as §2

For experiment [28], the target named is T1, Mitogen-activated protein kinase; ERK1/ERK2 (Homo sapiens). The experiment in a line: Inhibition of ERK1/2 in human MCF7 cells assessed as reduction in EGF-induced phosphorylation of ERK1/2 at Thr202/Tyr204 residues up to 3 uM preincubated for 1 hrs followed by EGF addition and measured after 30 mins by AlphaScreen analysis relative to control. The format is cell-based.

Activity calls are given as the source filed them. The calls are words filed in the database; no cut-off is given here.

Take `CC(=O)O[C@H]1C(=O)[C@@]2(C)[C@H]([C@H](OC(=O)c3ccccc3)[C@]3(O)C[C@H](OC(=O)[C@H](O)[C@@H](NC(=O)c4ccccc4)c4ccccc4)C(C)=C1C3(C)C)[C@]1(OC(C)=O)CO[C@@H]1C[C@@H]2O` [PACLITAXEL]: the Activity in the experiment on BT-474 [1], in the experiment on MDA-MB-468 [2] and in the experiment with MCF7 [3] was 10 - 15% in each case.
As to `CC1=CC(=O)c2c(O)cccc2C1=O` [PLUMBAGIN], the inhibition result in experiment [4], in experiment [6], in experiment [9], in [14], in [16] and in experiment [17] was “Active” throughout. Also, the inhibition result in [20], in experiment [22], in experiment [26] and in experiment [28] was “Active” each time. Moreover, the CI is on record as 0.5 - 1 with MDA-MB-468 [5], 0.9 in the experiment with MCF7 [13] and 0.6 with BT-474 [19]. Also, the outcome in the experiment on MCF7/PTX [7], in the experiment with BT-474 [15] and in the experiment on MCF7 [23] was Active. For the same compound, the Activity in the experiment on BT-474 [8] is on record as 15%; in the experiment on MDA-MB-468 [10] it was 35%; in the experiment on MDA-MB-468 [11] it was 20%; with MCF7 [12], 10%; in the experiment with MCF7 [21], 20%; with MDA-MB-468 [25] it was 25%. The compound further yielded an Activity in the experiment with MCF7/PTX [27] of 20%. In addition, the IC50 in the experiment with MCF7/PTX [18] and in the experiment on MCF7 [24] was 3.5 µM in each case.
